By Ki is commonly meant the equilibrium dissociation constant of an inhibitor or competing ligand from its target. Usually inhibition stands for the share of the control response that was lost under treatment.

Experimental findings from ChEMBL document CHEMBL4219118, “Cathepsin B inhibitors: Further exploration of the nitroxoline core” (Bioorg Med Chem Lett, 2018) are described below.

The source made the active and inactive calls. The rule behind the calls is not given here. Bounds are passed on as bounds.

The target of data set [1] is T1, Cathepsin B (Homo sapiens, UniProt P07858). Nature of the data set: Non-competitive inhibition of recombinant human cathepsin B exopeptidase activity assessed as inhibitory constant for enzyme-substrate-inhibitor complex using Abz-Gly-Ile-Val-Arg-Ala-Lys(Dnp)-OH as substrate in presence of pH 5 acetate buffer by fluorescence assay.
The target in data set [2] is T1, Cathepsin B. Nature of the data set: Non-competitive inhibition of recombinant human cathepsin B endopeptidase activity assessed as inhibitory constant for enzyme-inhibitor complex using Z-Arg-Arg-AMC as substrate in presence of pH 6 phosphate buffer by fluorescence assay.
For data set [3], the target named is T1, Cathepsin B. Nature of the data set: Non-competitive inhibition of recombinant human cathepsin B exopeptidase activity assessed as inhibitory constant for enzyme-inhibitor complex using Abz-Gly-Ile-Val-Arg-Ala-Lys(Dnp)-OH as substrate in presence of pH 5 acetate buffer by fluorescence assay.
Data set [4] deals with T1, Cathepsin B. Nature of the data set: Non-competitive inhibition of recombinant human cathepsin B endopeptidase activity assessed as inhibitory constant for enzyme-substrate-inhibitor complex using Z-Arg-Arg-AMC as substrate in presence of pH 6 phosphate buffer by fluorescence assay.
The target of data set [5] is T1, Cathepsin B. Nature of the data set: Competitive inhibition of recombinant human cathepsin B endopeptidase activity assessed as inhibitory constant for enzyme-inhibitor complex using Z-Arg-Arg-AMC as substrate in presence of pH 4.5 acetate buffer by fluorescence assay. The following applies: read-out: Ki. An outline of the steps:
(§1)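 Recombinant cathepsin B endopeptidase activity assayed with the small substrate Z-Arg-Arg-AMC at pH 4.5. Acidic conditions chosen to shift the enzyme toward the closed (exopeptidase) conformation. Ki reported.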

Data set [6] deals with T1, Cathepsin B. Nature of the data set: Mixed inhibition of recombinant human cathepsin B exopeptidase activity assessed as inhibitory constant for enzyme-substrate-inhibitor complex using Abz-Gly-Ile-Val-Arg-Ala-Lys(Dnp)-OH as substrate in presence of pH 5 acetate buffer by fluorescence assay.
For data set [7], the target named is T1, Cathepsin B. Nature of the data set: Mixed inhibition of recombinant human cathepsin B exopeptidase activity assessed as inhibitory constant for enzyme-inhibitor complex using Abz-Gly-Ile-Val-Arg-Ala-Lys(Dnp)-OH as substrate in presence of pH 5 acetate buffer by fluorescence assay.
The target in data set [8] is T1, Cathepsin B. Nature of the data set: Mixed inhibition of recombinant human cathepsin B endopeptidase activity assessed as inhibitory constant for enzyme-substrate-inhibitor complex using Z-Arg-Arg-AMC as substrate in presence of pH 6 phosphate buffer by fluorescence assay.
Data set [9] deals with T1, Cathepsin B. Nature of the data set: Mixed inhibition of recombinant human cathepsin B endopeptidase activity assessed as inhibitory constant for enzyme-inhibitor complex using Z-Arg-Arg-AMC as substrate in presence of pH 6 phosphate buffer by fluorescence assay.
In data set [10] the target is T1, Cathepsin B. Nature of the data set: Uncompetitive inhibition of recombinant human cathepsin B endopeptidase activity assessed as inhibitory constant for enzyme-substrate-inhibitor complex using Z-Arg-Arg-AMC as substrate in presence of pH 6 phosphate buffer by fluorescence assay.
In data set [11] the test system is MCF-10A-neoT. Nature of the data set: Cytotoxicity against human MCF10AneoT cells assessed as decrease in cell viability after 72 hrs by MTS assay. The data set is classed as cell-based.
Data set [12] deals with T1, Cathepsin B. Nature of the data set: Inhibition of cathepsin B in human MCF-10A neoT cells assessed as proteolysis of extracellular membrane by measuring decrease in extracellular degradation of DQ-collagen 4 at 5 uM incubated for 6 hrs measured for 2 hrs by fluorescence based spectrofluorimetric assay relative to control. The data set is classed as cell-based. An outline of the steps:
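MCF-10A neoT cells (5 × 10⁴) incubated with DQ-collagen IV in the presence of compound or DMSO. Extracellular degradation product read by spectrofluorimetry. Mean of n = 3, six replicates per experiment.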

Data set [13] concerns the target T1, Cathepsin B. Nature of the data set: Inhibition of cathepsin B in human MCF-10A neoT cells assessed as proteolysis of extracellular membrane by measuring decrease in intracellular degradation of DQ-collagen 4 at 50 uM incubated for 2 hrs followed by DQ-collagen addition measured for 2 hrs by propidium iodide staining based flow cytometry relative to control. The data set is classed as cell-based. An outline of the steps: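 MCF-10A neoT cells (6 × 10⁴) treated with compound or DMSO. Intracellular DQ-collagen IV degradation measured by flow cytometry, with unlabeled cells as background. Reduction expressed versus DMSO. Mean of n = 3, run in duplicate.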
In general terms: Flow cytometry measures light scatter and fluorescence of single cells or particles in a stream.

The subject of the next data set is U-87 MG. Nature of the data set: Cytotoxicity against human U87MG cells assessed as decrease in cell viability after 72 hrs by MTS assay. The data set is classed as cell-based. Conditions: u-87mg atcc.
The target in data set [14] is T1, Cathepsin B. Nature of the data set: Inhibition of recombinant human cathepsin B endopeptidase activity assessed as inhibitory constant for enzyme-substrate-inhibitor complex using Z-Arg-Arg-AMC as substrate in presence of pH 6 phosphate buffer by fluorescence assay.
In data set [15] the target is T1, Cathepsin B. Nature of the data set: Uncompetitive inhibition of recombinant human cathepsin B exopeptidase activity assessed as inhibitory constant for enzyme-substrate-inhibitor complex using Abz-Gly-Ile-Val-Arg-Ala-Lys(Dnp)-OH as substrate in presence of pH 5 acetate buffer by fluorescence assay.
Data set [16] addresses T1, Cathepsin B. Nature of the data set: Inhibition of recombinant human cathepsin B endopeptidase activity assessed as inhibitory constant for enzyme-inhibitor complex using Z-Arg-Arg-AMC as substrate in presence of pH 4.5 acetate buffer by fluorescence assay. An outline of the steps:
as §1

In data set [17] the test system is MCF-10A-neoT. Nature of the data set: Antiinvasive activity against human MCF10AneoT cells at 5 uM incubated for 1 hr measured every 15 mins for 72 hrs by real time xCELLigence assay relative to control. The data set is classed as functional. Summed up: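 MCF-10A neoT cells (3 × 10⁴) seeded on Matrigel-coated (1 mg/mL) upper compartments of CIM-plates. Compound or DMSO (0.05%) added to growth medium in both upper and lower compartments. Invasion followed by impedance (cell index) for 72 h. Slopes (1/h) between 4 and 14 h converted to percentage invasion versus DMSO. Means of n = 2, each run in triplicate.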

In the case of `O=C(c1cc([N+](=O)[O-])c2cccnc2c1O)N1CCOCC1`, the Ki was determined as 122 µM on Cathepsin B [1], 136 µM on Cathepsin B [2], 122 µM on Cathepsin B [3] and 136 µM at Cathepsin B [4].
Regarding `N#CCNC(=O)c1ccc2c([N+](=O)[O-])cc([N+](=O)[O-])c(O)c2n1`, the Ki came out at 29 µM at Cathepsin B [5]; 34 µM at Cathepsin B [6]; 160 µM on Cathepsin B [2]; 201 µM on Cathepsin B [7]; 160 µM at Cathepsin B [4].
Turning to `CC1CCN(C(=O)c2cc([N+](=O)[O-])c3cccnc3c2O)CC1`, the Ki is 94 µM at Cathepsin B [8], 162 µM on Cathepsin B [1], 162 µM on Cathepsin B [3] and 143 µM at Cathepsin B [9].
As for `O=C(O)c1ccc2c([N+](=O)[O-])ccc(O)c2n1`, the inhibition constant Ki stood at 240 µM at Cathepsin B [1], 139 µM on Cathepsin B [2], 240 µM at Cathepsin B [3] and 139 µM at Cathepsin B [4].
In the case of `N#CCN(Cc1ccccc1)C(=O)c1ccc2c([N+](=O)[O-])cc([N+](=O)[O-])c(O)c2n1`, the Ki at Cathepsin B [10] turned out to be 9 µM; on Cathepsin B [5], 163 µM; at Cathepsin B [6], 35 µM; on Cathepsin B [7], 154 µM. The Activity result with MCF-10A-neoT [11] and in the data set on U-87 MG was “Non-Toxic” in each case. The inhibition result at Cathepsin B [12] is “Active”. Also, the inhibition entry on Cathepsin B [13] was “inactive”.
Regarding `N#CCNC(=O)c1ccc2c([N+](=O)[O-])ccc(O)c2n1`, the Ki worked out at 116 µM on Cathepsin B [8], 190 µM at Cathepsin B [1], 190 µM at Cathepsin B [3] and 180 µM at Cathepsin B [9].
Consider `N#CCN(Cc1ccccc1)C(=O)c1cc([N+](=O)[O-])c2cccnc2c1O`, for which the Ki on Cathepsin B [8] came out at 64 µM; at Cathepsin B [5], 132 µM; on Cathepsin B [6], 32 µM; on Cathepsin B [7] it was 185 µM; on Cathepsin B [9] it was 182 µM. Further, the Activity result with MCF-10A-neoT [11] and in the data set with U-87 MG was “Non-Toxic” throughout. Moreover, the figures for the inhibition at Cathepsin B [12] and on Cathepsin B [13] were 60% and under 10%, respectively.
Regarding `COCCCOc1cc(-c2ccc([N+](=O)[O-])c3cccnc23)ccc1OC`, the inhibition constant Ki at Cathepsin B [6] came to 22 µM; at Cathepsin B [2], 323 µM; at Cathepsin B [7], 118 µM; on Cathepsin B [4], 323 µM.
As for `Cn1cccc1-c1ccc([N+](=O)[O-])c2cccnc12`, the Ki at Cathepsin B [1] stood at 224 µM; at Cathepsin B [2], 333 µM; on Cathepsin B [3], 224 µM; on Cathepsin B [4], 333 µM.
As to `O=[N+]([O-])c1ccc(O)c(CN2CCOCC2)c1`, the Ki on Cathepsin B [1] was 97 µM; on Cathepsin B [2], 212 µM; on Cathepsin B [3], 97 µM; on Cathepsin B [4], 212 µM.
Regarding `O=C(c1cc([N+](=O)[O-])ccc1O)N1CCOCC1`, the inhibitory constant (Ki) at Cathepsin B [1] stood at 176 µM; at Cathepsin B [2] it was 237 µM; at Cathepsin B [3], 176 µM; at Cathepsin B [4], 237 µM.
As to `CC(=O)c1ccc(-c2cc(-c3ccc([N+](=O)[O-])c4cccnc34)c(-c3ccc(C(C)=O)cc3)o2)cc1`, the Ki on Cathepsin B [10] was 39 µM; on Cathepsin B [14] it was “Not Active”; on Cathepsin B [15], 13 µM; on Cathepsin B [16] it was “Not Active”.
As for `CCCNC(=O)[C@H]1O[C@@H]1C(=O)N[C@H](C(=O)N1CCC[C@H]1C(=O)O)[C@@H](C)CC`, the Activity in the data set on MCF-10A-neoT [17] turned out to be 40%. On Cathepsin B [13], the inhibition result is “inactive”.
For `Nc1ccc2c([N+](=O)[O-])ccc(O)c2n1`, the Ki was found to be 329 µM at Cathepsin B [1], 202 µM at Cathepsin B [2], 329 µM on Cathepsin B [3] and 202 µM on Cathepsin B [4].
Turning to `COCCN(CC1CCN(Cc2nc3ccccc3s2)CC1)C(=O)c1cc([N+](=O)[O-])c2cccnc2c1O`, the Ki on Cathepsin B [8] is 41 µM; at Cathepsin B [1], 181 µM; at Cathepsin B [3], 181 µM; on Cathepsin B [9], 200 µM.
On to `N#CCNC(=O)c1cc([N+](=O)[O-])ccc1O`, for which the Ki on Cathepsin B [1] worked out at 168 µM; at Cathepsin B [2], 271 µM; on Cathepsin B [3], 168 µM; on Cathepsin B [4], 271 µM.
As for `O=C(c1cc([N+](=O)[O-])c2cccnc2c1O)N1CCCCC1`, the Ki on Cathepsin B [8] was 171 µM; on Cathepsin B [1] it was 364 µM; on Cathepsin B [3] it was 364 µM; at Cathepsin B [9] it was 311 µM.
As for `N#CC1(NC(=O)c2ccc3c([N+](=O)[O-])ccc(O)c3n2)CC1`, the Ki came out at 66 µM at Cathepsin B [8], 154 µM on Cathepsin B [1], 154 µM at Cathepsin B [3] and 157 µM on Cathepsin B [9].
For the compound `N#CCN(Cc1ccccc1)C(=O)c1cc([N+](=O)[O-])ccc1O`, the Ki on Cathepsin B [1] stood at 96 µM; on Cathepsin B [2], 342 µM; at Cathepsin B [3], 96 µM; at Cathepsin B [4], 342 µM.
`CCCNC(=O)[C@H]1O[C@@H]1C(=O)N[C@H](C(=O)N1CCC[C@H]1C(=O)OC)[C@@H](C)CC`: the inhibition result at Cathepsin B [13] is “Active”.
Turning to `N#Cc1ccc2c([N+](=O)[O-])ccc(O)c2n1`, the Ki is 68 µM at Cathepsin B [8]; 123 µM on Cathepsin B [5]; 214 µM on Cathepsin B [1]; 214 µM at Cathepsin B [3]; 142 µM at Cathepsin B [9].
Turning to `CC(=O)c1ccc(-c2occc2-c2ccc([N+](=O)[O-])c3cccnc23)cc1`, the Ki on Cathepsin B [10] was 46 µM; at Cathepsin B [14], “Not Active”; at Cathepsin B [15], 11 µM; on Cathepsin B [16], “Not Active”.
As to `N#CCN(Cc1ccccc1)C(=O)c1ccc2c([N+](=O)[O-])ccc(O)c2n1`, the Ki on Cathepsin B [10] turned out to be 34 µM; on Cathepsin B [6], 18 µM; at Cathepsin B [7], 156 µM.
As for `CN(CC#N)C(=O)c1ccc2c([N+](=O)[O-])cc([N+](=O)[O-])c(O)c2n1`, the Ki on Cathepsin B [8] was determined as 122 µM; on Cathepsin B [6], 109 µM; on Cathepsin B [7], 257 µM; at Cathepsin B [9] it was 341 µM.
`CN(CC#N)C(=O)c1cc([N+](=O)[O-])c2cccnc2c1O`: the Ki at Cathepsin B [1] stood at 121 µM; on Cathepsin B [2], 185 µM; at Cathepsin B [3] it was 121 µM; at Cathepsin B [4], 185 µM.
Turning to `CN(CC#N)C(=O)c1ccc2c([N+](=O)[O-])ccc(O)c2n1`, the Ki at Cathepsin B [8] is 263 µM; on Cathepsin B [1], 205 µM; on Cathepsin B [3], 205 µM; at Cathepsin B [9], 102 µM.
As for `N#Cc1ccc2c([N+](=O)[O-])cc([N+](=O)[O-])c(O)c2n1`, the results for the inhibitory constant (Ki) on Cathepsin B [10], on Cathepsin B [1] and on Cathepsin B [3] were 39 µM, 192 µM and 192 µM, respectively.
